Laboratory results taken from ChEMBL document CHEMBL2321840, “Synthesis and structure-activity relationships of indazole arylsulfonamides as allosteric CC-chemokine receptor 4 (CCR4) antagonists” (J Med Chem, 2013).
Converted amounts (≈) assume the structure as drawn.

Key:
[1] = Stability of the compound in solid state at 40 to 50 degC 75 % relative humidity after 1 month by NMR analysis; conditions: 730.5 h
[2] = target: T1, C-X-C chemokine receptor type 2 (Homo sapiens, UniProt P25025); assay: Antagonist activity at CXCR2 receptor (unknown origin) by [35S]GTPgammaS binding assay; assay type: functional
T1 sequence (P25025 whole entry): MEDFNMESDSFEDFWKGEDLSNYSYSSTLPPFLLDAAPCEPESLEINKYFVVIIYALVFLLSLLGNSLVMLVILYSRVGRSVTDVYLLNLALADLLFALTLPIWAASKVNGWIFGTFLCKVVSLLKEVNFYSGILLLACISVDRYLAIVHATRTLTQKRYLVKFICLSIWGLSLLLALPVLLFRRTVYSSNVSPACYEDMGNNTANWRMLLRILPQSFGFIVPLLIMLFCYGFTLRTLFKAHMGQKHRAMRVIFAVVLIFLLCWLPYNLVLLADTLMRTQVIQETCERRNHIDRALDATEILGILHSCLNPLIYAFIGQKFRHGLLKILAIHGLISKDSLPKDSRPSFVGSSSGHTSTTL

[3] = Plasma protein binding in human by equilibrium dialysis technique; assay type: ADME, cell-free; conditions: read-out: PPB (converted)
In short: (§1)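 Rapid equilibrium dialysis in CD rat, beagle dog or human plasma, with compound at a nominal 1 μg/mL; n = 3.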

[4] = Dissociation constant, pKa of the compound; assay type: physicochemical
[5] = Plasma protein binding in CD rat by equilibrium dialysis technique; assay type: ADME, cell-free; conditions: read-out: PPB
In short: as §1

[6] = Equilibrium solubility of the compound in fed-state simulated intestinal fluid at pH 6.5 after 24 hrs by HPLC analysis; assay type: physicochemical
In short: (§2)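 Solid compound was equilibrated 24 h in the stated medium: water, SGF pH 1.6, FeSSIF pH 6.5, FaSSIF pH 6.5 or saline. Dissolved compound was quantified by HPLC.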

[7] = Equilibrium solubility of the compound in fasted-state simulated intestinal fluid at pH 6.5 after 24 hrs by HPLC analysis; assay type: physicochemical
In short: as §2

Oryctolagus cuniculus [8] = organism: Oryctolagus cuniculus; assay: Cardiotoxicity in rabbit assessed as effect on conduction; assay type: toxicity
[9] = target: C-C chemokine receptor type 8 (Homo sapiens, UniProt P51685); assay: Antagonist activity at CCR8 receptor (unknown origin) by [35S]GTPgammaS binding assay; assay type: functional
Sequence of C-C chemokine receptor type 8 (P51685 whole entry): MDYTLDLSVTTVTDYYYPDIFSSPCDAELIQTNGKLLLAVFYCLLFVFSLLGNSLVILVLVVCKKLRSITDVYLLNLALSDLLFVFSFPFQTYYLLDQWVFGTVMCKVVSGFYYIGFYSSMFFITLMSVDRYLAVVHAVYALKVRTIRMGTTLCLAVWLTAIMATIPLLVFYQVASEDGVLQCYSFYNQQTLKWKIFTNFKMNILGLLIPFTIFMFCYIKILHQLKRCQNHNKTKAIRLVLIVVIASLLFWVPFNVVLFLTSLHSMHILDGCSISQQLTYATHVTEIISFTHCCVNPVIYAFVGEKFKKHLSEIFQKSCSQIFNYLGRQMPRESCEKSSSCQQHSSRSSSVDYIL

in vivo = conditions: CD, rat, iv, 1 mg/kg
Rattus norvegicus [10] = assay: Toxicity in rat assessed as effect on body temperature at 30 to 300 mg/kg, po; assay type: organism-based; parameters: dose 30-300 mg/kg, route oral; conditions: in vivo
In short: (§3)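 Conscious rats were given oral doses of 30, 100 and 300 mg/kg. Body temperature, cardiovascular and electrocardiographic parameters were monitored.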

Salmonella typhimurium = assay: Genotoxicity in Salmonella typhimurium by Ames test; assay type: toxicity, organism-based; conditions: salmonella enterica subsp. enterica serovar typhimurium
[11] = Chemical stability of the compound in PBS using DMSO at pH 7.4 after 100 hrs by NMR analysis; assay type: physicochemical; conditions: buffer, pH 7.4, 100 h
[12] = Oral bioavailability in Beagle dog at 1 mg/kg; assay type: ADME, organism-based, Canis lupus familiaris; conditions: in vivo
[13] = Equilibrium solubility of the compound in water after 24 hrs by HPLC analysis; assay type: physicochemical
In short: as §2

[14] = Equilibrium solubility of the compound in Britton-Robinson buffer at pH 10 after 24 hrs by HPLC analysis; assay type: physicochemical
In short: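 Solid compound was equilibrated 24 h in Britton–Robinson buffer at the stated pH. Dissolved compound was quantified by HPLC.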

[15] = target: T2, C-C chemokine receptor type 1 (Homo sapiens, UniProt P32246); assay: Antagonist activity at CCR1 receptor (unknown origin) by [35S]GTPgammaS binding assay; assay type: functional
T2 sequence (P32246 whole entry): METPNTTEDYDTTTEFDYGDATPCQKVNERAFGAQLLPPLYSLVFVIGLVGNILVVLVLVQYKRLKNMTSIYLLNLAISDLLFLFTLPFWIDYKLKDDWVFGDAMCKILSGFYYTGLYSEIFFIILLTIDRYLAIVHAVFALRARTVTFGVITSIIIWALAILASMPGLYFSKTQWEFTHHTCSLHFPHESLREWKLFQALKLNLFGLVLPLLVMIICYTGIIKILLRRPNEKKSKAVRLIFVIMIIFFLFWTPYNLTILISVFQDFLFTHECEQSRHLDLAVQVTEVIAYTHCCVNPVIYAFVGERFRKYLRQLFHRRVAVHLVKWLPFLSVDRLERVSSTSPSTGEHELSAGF

[16] = target: T3, C-X-C chemokine receptor type 3 (Homo sapiens, UniProt P49682); assay: Antagonist activity at CXCR3 receptor (unknown origin) by [35S]GTPgammaS binding assay; assay type: functional
T3 sequence (P49682 whole entry): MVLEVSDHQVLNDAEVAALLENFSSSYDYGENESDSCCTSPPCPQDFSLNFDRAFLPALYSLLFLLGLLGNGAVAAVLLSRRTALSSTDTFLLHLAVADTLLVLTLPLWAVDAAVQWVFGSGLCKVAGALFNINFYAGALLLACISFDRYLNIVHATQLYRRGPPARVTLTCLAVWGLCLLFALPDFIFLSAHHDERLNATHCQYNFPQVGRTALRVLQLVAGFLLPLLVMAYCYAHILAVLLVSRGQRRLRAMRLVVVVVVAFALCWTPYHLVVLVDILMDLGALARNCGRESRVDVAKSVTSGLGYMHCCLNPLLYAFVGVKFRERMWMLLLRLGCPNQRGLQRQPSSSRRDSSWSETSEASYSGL

Rattus norvegicus [17] = assay: Cardiotoxicity in rat at 30 to 300 mg/kg, po; assay type: toxicity, organism-based; parameters: dose 30-300 mg/kg, route oral; conditions: in vivo
In short: as §3

[18] = Equilibrium solubility of the compound in saline after 24 hrs by HPLC analysis; assay type: physicochemical
In short: as §2

[19] = Chemical stability of the compound in PBS using MeOH at pH 7.4 by NMR analysis; assay type: physicochemical; conditions: buffer
Oryctolagus cuniculus [20] = organism: Oryctolagus cuniculus; assay: Cardiotoxicity in rabbit assessed as liability for torsadogenic arrhythmia; assay type: toxicity
[21] = Lipophilicity, log D of the compound by chromatographic analysis; assay type: physicochemical
In short: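 Chromatographic log D measured at pH 7.4.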

[22] = Volume of distribution at steady state in Beagle dog at 0.5 mg/kg, iv; assay type: ADME, organism-based, Canis lupus familiaris; parameters: dose 0.5 mg/kg, route intravenous; conditions: beagle, in vivo, read-out: Vdss
[23] = target: C-C chemokine receptor type 5 (Homo sapiens, UniProt P51681); assay: Antagonist activity at CCR5 receptor (unknown origin) by [35S]GTPgammaS binding assay; assay type: functional
Sequence of C-C chemokine receptor type 5 (P51681 whole entry): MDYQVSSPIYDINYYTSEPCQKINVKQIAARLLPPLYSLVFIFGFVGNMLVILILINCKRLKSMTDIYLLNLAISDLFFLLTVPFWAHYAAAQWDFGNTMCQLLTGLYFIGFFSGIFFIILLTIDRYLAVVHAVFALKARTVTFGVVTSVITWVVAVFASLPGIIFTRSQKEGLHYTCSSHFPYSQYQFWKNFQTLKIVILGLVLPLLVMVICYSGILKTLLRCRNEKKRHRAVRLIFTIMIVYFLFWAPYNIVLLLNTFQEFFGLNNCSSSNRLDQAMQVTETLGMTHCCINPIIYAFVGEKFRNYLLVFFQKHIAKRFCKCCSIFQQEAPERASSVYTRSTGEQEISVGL

Oryctolagus cuniculus [24] = organism: Oryctolagus cuniculus; assay: Cardiotoxicity in rabbit assessed as effect on cardiac repolarization; assay type: toxicity, Heart
Oryctolagus cuniculus [25] = organism: Oryctolagus cuniculus; assay: Cardiotoxicity in rabbit assessed as effect on contractility; assay type: toxicity

In the case of `COc1cccc2c1c(NS(=O)(=O)c1ccc(Cl)s1)nn2Cc1cccc(CNC(=O)C(C)(C)O)c1`, the Stability [1] is reported as “Stable”, the IC50 [2] is reported as > 10 µM and the fraction unbound [3] is reported as 0.01. For the same molecule, the pKa [4] was 6.54, the fraction unbound [5] was ≤ 0.01 and the solubility thermodynamic at 24 h [6] was 23 µg/mL (≈ 41.9 µM). The solubility thermodynamic at 24 h [7] was 10 µg/mL (≈ 18.2 µM), the Activity (Oryctolagus cuniculus [8]) was “Non-toxic” and the IC50 [9] was > 10 µM. For the same molecule, the half-life (in vivo) was 2.5 h, the Activity (Rattus norvegicus [10]) was “Non-toxic” and the Activity (Salmonella typhimurium) was “Non-toxic”. For the same molecule, the Stability [11] was “Stable”, the bioavailability [12] was 97% and the solubility thermodynamic at 24 h [13] was 57 µg/mL (≈ 104 µM). The solubility thermodynamic at 24 h [14] was 1320 µg/mL (≈ 2410 µM), the IC50 [15] was > 10 µM and the IC50 [16] was > 10 µM. For the same molecule, the Activity (Rattus norvegicus [17]) was “Non-toxic”, the solubility thermodynamic at 24 h [18] was 73 µg/mL (≈ 133 µM) and the Stability [19] was “Unstable”. For the same molecule, the Activity (Oryctolagus cuniculus [20]) was “Non-toxic”, the chromatographic logD [21] was 4.3 and the Vd [22] was 2.2 L/kg. For the same molecule, the IC50 [23] was 6.31 µM, the Activity (Oryctolagus cuniculus [24]) was “Non-toxic” and the Activity (Oryctolagus cuniculus [25]) was “Non-toxic”.
